Measurements from ChEMBL document CHEMBL4819040, “Limonoids from Guarea guidonia and Cedrela odorata: Heat Shock Protein 90 (Hsp90) Modulator Properties of Chisomicine D” (J Nat Prod, 2021).
Blank lines part the entries; values can stand above or below the compound they belong to. The source made the active and inactive calls. The rule behind the calls is not given here.

Columns and labels:
[1] = biological target: T1, Heat shock protein HSP 90-alpha (Homo sapiens, UniProt P07900); assay: Binding affinity to recombinant human HSP90alpha by surface plasmon resonance analysis
[2] = biological target: T1, Heat shock protein HSP 90-alpha; assay: Effect on HSP90alpha in human U-937 cells assessed as JNK p46 protein level at 20 uM after 48 hrs by Western blot analysis (reference value: 1.22); format: cell-based; conditions: filed as modulator
Procedure, shortened: (§1)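 U937 cells (RPMI 1640, 10% FBS, 37 °C, 5% CO2) treated 48 h at 10, 20 or 30 μM, DMSO vehicle ≤0.3%. RIPA lysates, Bradford protein assay, SDS-PAGE, nitrocellulose, HRP secondary with ECL detection. GAPDH loading control, densitometry normalized. Run in duplicate.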

[3] = biological target: T1, Heat shock protein HSP 90-alpha; assay: Effect on HSP90alpha in human U-937 cells assessed as HSP70 protein level at 10 uM after 48 hrs by Western blot analysis (reference value: 0.83); format: cell-based; conditions: filed as modulator; procedure, shortened: as §1
[4] = biological target: T1, Heat shock protein HSP 90-alpha; assay: Effect on HSP90alpha in human U-937 cells assessed as p-JNK p54 protein level at 10 uM after 48 hrs by Western blot analysis (reference value: 2.22); format: cell-based; conditions: filed as modulator; procedure, shortened: as §1
[5] = tested on: U-937; assay: Induction of cell cycle arrest in human U937 cells assessed as decrease in cells at S phase at 20 uM incubated for 48 hrs PI staining based flow cytometric analysis (reference value: 23.6 %); format: functional; set-up: scale not given: the % may be the effect or the level left
[6] = biological target: T1, Heat shock protein HSP 90-alpha; assay: Effect on HSP90alpha in human U-937 cells assessed as JNK p54 protein level at 10 uM after 48 hrs by Western blot analysis (reference value: 2.45); format: cell-based; conditions: filed as modulator; procedure, shortened: as §1
[7] = biological target: T1, Heat shock protein HSP 90-alpha; assay: Effect on HSP90alpha in human U-937 cells assessed as ERK2 protein level at 30 uM after 48 hrs by Western blot analysis (reference value: 0.69); format: cell-based; conditions: filed as modulator; procedure, shortened: as §1
[8] = biological target: T1, Heat shock protein HSP 90-alpha; assay: Effect on HSP90alpha in human U-937 cells assessed as HSP70 protein level at 30 uM after 48 hrs by Western blot analysis (reference value: 0.83); format: cell-based; conditions: filed as modulator; procedure, shortened: as §1
[9] = tested on: U-937; assay: Induction of apoptosis in human U-937 cells assessed as cleavage of pro-caspase at 20 uM by Western blotting analysis; format: functional, cell-based
Procedure, shortened: (§2)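 U937 cells given vehicle (DMSO) or 10 or 20 μM. RIPA whole-cell lysates (protease/phosphatase inhibitors) resolved by SDS-PAGE, blotted to nitrocellulose, ECL detection. Targets: pro-caspase 3/caspase 3 or p-CDC2 (p34)/CDC2. Densitometry normalized. Duplicate experiments.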

[10] = tested on: U-937; assay: Induction of apoptosis in human U-937 cells assessed as viable cells at 20 uM after 48 hrs by AnnexinV-FITC/propidium iodide staining based flow cytometry (reference value: 82.7 %); format: functional; conditions: read-out: Activity
[11] = biological target: T1, Heat shock protein HSP 90-alpha; assay: Effect on HSP90alpha in human U-937 cells assessed as p-JNK p46 protein level at 10 uM after 48 hrs by Western blot analysis (reference value: 1.06); format: cell-based; conditions: filed as modulator; procedure, shortened: as §1
[12] = tested on: U-937; assay: Induction of cell cycle arrest in human U937 cells assessed as G1 phase cells at 20 uM incubated for 48 hrs PI staining based flow cytometric analysis (reference value: 60.8 %); format: functional
[13] = biological target: T1, Heat shock protein HSP 90-alpha; assay: Effect on HSP90alpha in human U-937 cells assessed as ERK2 protein level at 20 uM after 48 hrs by Western blot analysis (reference value: 0.69); format: cell-based; conditions: filed as modulator; procedure, shortened: as §1
[14] = biological target: T1, Heat shock protein HSP 90-alpha; assay: Effect on HSP90alpha in human U-937 cells assessed as ERK2 protein level at 10 uM after 48 hrs by Western blot analysis (reference value: 0.69); format: cell-based; conditions: filed as modulator; procedure, shortened: as §1
[15] = biological target: T1, Heat shock protein HSP 90-alpha; assay: Effect on HSP90alpha in human U-937 cells assessed as HSP90 protein level at 10 uM after 48 hrs by Western blot analysis (reference value: 1.12); format: cell-based; conditions: filed as modulator; procedure, shortened: as §1
[16] = biological target: T1, Heat shock protein HSP 90-alpha; assay: Effect on HSP90alpha in human U-937 cells assessed as p-JNK p46 protein level at 20 uM after 48 hrs by Western blot analysis (reference value: 1.06); format: cell-based; conditions: filed as modulator; procedure, shortened: as §1
[17] = Cytotoxicity against human PBMC cells assessed as cell viability after 48 hrs by MTT assay; format: cell-based
Procedure, shortened: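 PBMCs isolated from healthy-donor buffy coats on Ficoll-Hypaque gradients, exposed to 30 μM or DMSO for 48 h. Viability read by MTT (absorbance 550 nm). Technical triplicates, repeated twice.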

[18] = biological target: T1, Heat shock protein HSP 90-alpha; assay: Inhibition of HSP90alpha (unknown origin) at 10 to 20 uM; conditions: dose 10-20 µM
[19] = tested on: U-937; assay: Induction of cell cycle arrest in human U937 cells assessed as increase in cells at G2 phase at 20 uM incubated for 48 hrs PI staining based flow cytometric analysis (reference value: 11.1 %); format: functional
[20] = tested on: U-937; assay: Induction of cell cycle arrest in human U937 cells assessed as CDC2 protein expression at 10 uM by Western blotting analysis (reference value: 1.22); format: functional; procedure, shortened: as §2
[21] = tested on: U-937; assay: Induction of cell cycle arrest in human U937 cells assessed as CDC2 protein expression at 20 uM by Western blotting analysis (reference value: 1.22); format: functional; procedure, shortened: as §2
[22] = biological target: T1, Heat shock protein HSP 90-alpha; assay: Effect on HSP90alpha in human U-937 cells assessed as JNK p46 protein level at 10 uM after 48 hrs by Western blot analysis (reference value: 1.22); format: cell-based; conditions: filed as modulator; procedure, shortened: as §1
[23] = tested on: U-937; assay: Induction of apoptosis in human U-937 cells assessed as necrotic cells at 20 uM after 48 hrs by AnnexinV-FITC/propidium iodide staining based flow cytometry (reference value: 0 %); format: functional
[24] = biological target: T1, Heat shock protein HSP 90-alpha; assay: Effect on HSP90alpha in human U-937 cells assessed as HSP90 protein level at 30 uM after 48 hrs by Western blot analysis (reference value: 1.12); format: cell-based; conditions: filed as modulator; procedure, shortened: as §1
[25] = biological target: T1, Heat shock protein HSP 90-alpha; assay: Effect on HSP90alpha in human U-937 cells assessed as HSP90 protein level at 20 uM after 48 hrs by Western blot analysis (reference value: 1.12); format: cell-based; conditions: filed as modulator; procedure, shortened: as §1
[26] = tested on: U-937; assay: Induction of apoptosis in human U-937 cells assessed as early apoptotic cells at 20 uM after 48 hrs by AnnexinV-FITC/propidium iodide staining based flow cytometry (reference value: 4.90 %); format: functional
[27] = biological target: T1, Heat shock protein HSP 90-alpha; assay: Effect on HSP90alpha in human U-937 cells assessed as p-ERK2 protein level at 10 uM after 48 hrs by Western blot analysis (reference value: 1.67); format: cell-based; conditions: filed as modulator; procedure, shortened: as §1
[28] = biological target: T1, Heat shock protein HSP 90-alpha; assay: Effect on HSP90alpha in human U-937 cells assessed as p-JNK p46 protein level at 30 uM after 48 hrs by Western blot analysis (reference value: 1.06); format: cell-based; conditions: filed as modulator; procedure, shortened: as §1
[29] = biological target: T1, Heat shock protein HSP 90-alpha; assay: Effect on HSP90alpha in human U-937 cells assessed as JNK p46 protein level at 30 uM after 48 hrs by Western blot analysis (reference value: 1.22); format: cell-based; conditions: filed as modulator; procedure, shortened: as §1
[30] = biological target: T1, Heat shock protein HSP 90-alpha; assay: Effect on HSP90alpha in human U-937 cells assessed as HSP70 protein level at 20 uM after 48 hrs by Western blot analysis (reference value: 0.83); format: cell-based; conditions: filed as modulator; procedure, shortened: as §1
[31] = tested on: U-937; assay: Induction of cell cycle arrest in human U937 cells assessed as phosphorylated CDC2 expression at 20 uM by Western blotting analysis (reference value: 1.07); format: functional; procedure, shortened: as §2
[32] = tested on: U-937; assay: Induction of cell cycle arrest in human U937 cells assessed as phosphorylated CDC2 expression at 10 uM by Western blotting analysis (reference value: 1.07); format: functional; procedure, shortened: as §2
[33] = tested on: U-937; assay: Induction of apoptosis in human U-937 cells assessed as late apoptotic cells at 20 uM after 48 hrs by AnnexinV-FITC/propidium iodide staining based flow cytometry (reference value: 12.4 %); format: functional

Kd [1]: Not Active
SMILES: COC(=O)C[C@H]1C(C)(C)[C@H](O)[C@@H]2CC3=C4CC(=O)O[C@@H](c5ccoc5)[C@]4(C)CC[C@@H]3[C@@]1(C)C2=O [PROCERANOLIDE]

Kd [1]: Not Active
SMILES: C/C=C(\C)C(=O)O[C@@H]1/C=C\C2=C3CC(=O)O[C@@H](c4ccoc4)[C@]3(C)CC[C@]2(O)[C@]2(C)C(=O)C[C@@]1(C)[C@@H]2CC(=O)OC (relative stereo)

Kd [1]: Not Active
SMILES: C=C(C)C(=O)O[C@@H]1/C=C\[C@]2(O)C3=CC(=O)O[C@@H](c4ccoc4)[C@]3(C)CC[C@]2(O)[C@]2(C)C(=O)C[C@@]1(C)[C@@H]2CC(=O)OC

fold change (FC) [2]: 0.92
fold change (FC) [3]: 1.3
fold change (FC) [4]: 1.45
fold change (FC) [6]: 1.18
fold change (FC) [7]: 1.03
fold change (FC) [8]: 1
fold change (FC) [11]: 0.97
fold change (FC) [13]: 1.17
fold change (FC) [14]: 1.17
fold change (FC) [15]: 1.21
fold change (FC) [16]: 1.01
inhibition [18]: inactive
fold change (FC) [22]: 1.13
fold change (FC) [24]: 0.93
fold change (FC) [25]: 0.82
fold change (FC) [27]: 2.12
fold change (FC) [28]: 0.95
fold change (FC) [29]: 0.65
fold change (FC) [30]: 0.91
SMILES: C/C=C(\C)C(=O)O[C@@H]1/C=C\[C@]2(O)C3=CC(=O)O[C@@H](c4ccoc4)[C@]3(C)CC[C@]2(O)[C@]2(C)C(=O)C[C@@]1(C)[C@@H]2CC(=O)OC (relative stereo)
Activity [5]: 12.3%
Activity [9]: Active
viability at 20 µM [10]: 63.1%
Activity [12]: 53.1%
Activity [17]: Non-Toxic
Activity [19]: 16.7%
fold change (FC) [20]: 1.18
fold change (FC) [21]: 0.58
Activity [23]: 0%
Activity [26]: 8.62%
fold change (FC) [31]: 1.09
fold change (FC) [32]: 0.84
Activity [33]: 28.3%

Kd [1]: Not Active
SMILES: CC(=O)O[C@H]1C[C@@]2(C)[C@H](c3ccoc3)OC(=O)[C@H]3O[C@]32[C@@]2(C)[C@H]1[C@@]1(C)[C@@H](OC(C)=O)CC(=O)OC(C)(C)[C@@H]1C[C@H]2OC(C)=O

Kd [1]: Not Active
SMILES: COC(=O)C[C@H]1C(C)(C)[C@H](OC(=O)C(O)C(C)C)[C@@H]2C=C3C4CC(=O)O[C@@H](c5ccoc5)[C@]4(C)CC[C@@H]3[C@@]1(C)C2=O (stereo partly specified)

The next lines start with the compound.

SMILES: COC(=O)C[C@H](OC(C)=O)[C@]1(C)[C@H]2[C@@H](OC(C)=O)C[C@@]3(C)[C@H](c4ccoc4)OC(=O)[C@H]4O[C@]43[C@]2(C)[C@H](OC(C)=O)C[C@H]1C(C)(C)O
Kd [1]: Not Active

SMILES: CC(=O)O[C@H]1CC(=O)OC(C)(C)[C@@H]2C[C@@H](OC(C)=O)[C@@]3(C)C4=CC[C@@H](C(O)(CO)CCO)[C@]4(C)CC[C@@H]3[C@@]12C (stereo partly specified)
Kd [1]: Not Active

SMILES: CC(=O)O[C@H]1C[C@@]2(C)[C@H](C3=CC(=O)O[C@@H]3O)OC(=O)[C@H]3O[C@]32[C@@]2(C)[C@H]1[C@@]1(C)[C@@H](OC(C)=O)CC(=O)OC(C)(C)[C@@H]1C[C@H]2OC(C)=O
Kd [1]: Not Active

SMILES: CC(=O)O[C@H]1C[C@@]2(C)[C@H](C3=CC(=O)O[C@@H]3O)OC(=O)[C@H]3O[C@]32[C@@]2(C)[C@H]1[C@@]1(C)C=CC(=O)OC(C)(C)[C@@H]1C[C@H]2OC(C)=O
Kd [1]: Not Active
